HTRA1 inh: inhibitors of human serine peptidase HTRA1. inhibition, % at 5.96 µM. recombinant HTRA1, FP-rhodamine activity-based probe, fluorescence polarization. AID 504803. Q92743. 340,000 tested, 0.5% active; in the data active means inhibition above about 36%
TDP2 inh: TDP2 (human) inhibition, absorbance primary screen. O95551. recombinant TDP2, T5PNP hydrolysis, p-nitrophenol absorbance 415 nm. inhibition, % at 12.8 µM. 370,000 tested, 0.34% active. AID 720702;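 active means inhibition above the mean of all tested compounds plus 3 SD, set per campaign, cut at about 25% in these data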
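Test system: Human TDP2 enzyme | Reagent: 5 mM T5PNP | Compound dosing: 12.8 µM single point, 1% DMSO | Incubation: Enzyme reaction with compound for 2 h at 37 °C | Technique: p-Nitrophenol epi absorbance | Read-out: % inhibition relative to enzyme-containing and enzyme-free wells | Benchmarks: High control without enzyme, low control DMSO plus TDP2 | Replicates: Singlicate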
SIAE primary: human SIAE inhibition, primary screen; Q9HAT2; SIAE FP-Rh probe binding, fluorescence polarization; inhibition, % at 9.66 µM; 370,000 tested, 0.69% active;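 active means inhibition above a cutoff: mean of compounds within the control limits plus 3 SD of those, cut at about 17% in these data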
Target sequence (Q9HAT2 whole entry, looked up): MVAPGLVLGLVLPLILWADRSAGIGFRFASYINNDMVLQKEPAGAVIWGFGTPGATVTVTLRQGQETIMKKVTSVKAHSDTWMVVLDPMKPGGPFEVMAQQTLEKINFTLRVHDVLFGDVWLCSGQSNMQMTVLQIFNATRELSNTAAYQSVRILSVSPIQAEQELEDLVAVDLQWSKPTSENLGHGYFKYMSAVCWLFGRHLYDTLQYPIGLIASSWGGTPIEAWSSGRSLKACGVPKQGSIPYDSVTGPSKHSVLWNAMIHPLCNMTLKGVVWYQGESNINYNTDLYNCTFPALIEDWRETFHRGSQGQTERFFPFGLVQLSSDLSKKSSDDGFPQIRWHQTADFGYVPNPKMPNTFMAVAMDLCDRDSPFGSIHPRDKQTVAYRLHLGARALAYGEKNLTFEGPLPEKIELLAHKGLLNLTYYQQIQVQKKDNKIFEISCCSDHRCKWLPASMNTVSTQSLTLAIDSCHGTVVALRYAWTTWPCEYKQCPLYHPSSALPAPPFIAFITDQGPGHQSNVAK
LEDGF integ inh: blocks HIV-1 LEDGF/p75-dependent DNA integration; inhibition, % at 3.7 µM; TR-FRET IN-LEDGF/p75 DNA integration, Eu/Cy5; AID 743269; 370,000 tested, 0.64% active;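 active means inhibition above the screen-wide mean plus 3 SD, cut at about 13% in these data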;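 further: signal is the Cy5 over europium emission ratio at 671 and 618 nm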
TCR CD3 inh: human TCR-CD3 binding inhibition; TAMRA-labeled TCR probe fluorescence, biochemical; inhibition, % at 9.4 µM; 360,000 tested, 0.37% active; in the data active means inhibition above about 19%;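 further: recombinant mutant TCR 2C K166C tagged with TAMRA read by polarization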
ABHD4 inh: inhibitors of mouse ABHD4; 370,000 tested, 0.54% active; AID 720543; purified mABHD4, FP-Rh probe fluorescence polarization; inhibition, % at 8.92 µM; Q8VD66;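 active means inhibition exceeding the mean over every tested compound plus 3 SD, cut at about 30% in these data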
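Doses – 8.92 µM, single dose · Material – wild-type mouse ABHD4 protein · Replication – single well per compound (singlicate) · Measure – percent inhibition of probe binding, normalized to plate controls · Schedule – 45 min compound pre-incubation plus 60 min probe step, 25 °C · Detection – fluorescence polarization with parallel and perpendicular emission, 525/598 nm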
IN multimer up: counter-screen for LEDGF/p75 integration inhibitors: HIV-1 integrase multimerization activators; shares compounds with LEDGF integ inh; TR-FRET HIV-1 integrase multimerization, biochemical; activation, % at 7.7 µM; 2,000 tested, 17% active; AID 1053131; in the data active means activation above about 8.9%
TRFRET interf: TR-FRET optical interference, LEDGF/p75 integration counter-screen; shares compounds with LEDGF integ inh; TR-FRET optical interference counterscreen, HIV-1 IN multimerization; inhibition, % at 7.7 µM; 2,000 tested, under 10 active;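 active means inhibition above the mean over all tested compounds plus 3 SD, which no compound reached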
LEDGF integ conf: confirmation of HIV-1 LEDGF/p75-dependent integration inhibitors. shares compounds with LEDGF integ inh. TR-FRET LEDGF/p75-dependent HIV-1 integration, biochemical. inhibition, % at 3.7 µM. 2,000 tested, 36% active. AID 1053136; in the data active means inhibition above about 14%
Large screens that a line does not name were inactive (follow-up assays come after a bar, where shown). Most compounds without a hit are left out; they make up all but 2.2% or so of the library.

CCN(CC(=O)Nc1ccccc1OC)C(=O)c1ccc(NC(=O)c2cccs2)cc1	none
CCc1nc(N2CCN(S(=O)(=O)c3ccc(Br)cc3)CC2)c2c(C)c(C)sc2n1	none
c1ccc(C2Nc3cccc4cccc(c34)N2)cc1	none
C/C(=C\C(=O)c1ccc(F)cc1)Nc1ccc(N2CCOCC2)cc1	LEDGF integ inh 23 | IN multimer up inactive | TRFRET interf inactive | LEDGF integ conf inactive
Cc1cc(-c2cc(NC(=O)Cc3c(C)[nH]c4ccccc34)ccc2N(C)c2cccnc2)ccc1F	none (no result: HTRA1 inh)
Cc1cc(-c2n[nH]c(=S)n2/N=C/c2cccs2)n[nH]1	LEDGF integ inh 37.6 | IN multimer up inactive | TRFRET interf inactive | LEDGF integ conf inactive
CCOc1cc(CNc2ccc(N3CCOCC3)cc2)cc(Br)c1OCC	LEDGF integ inh 14.7 | IN multimer up inactive | TRFRET interf inactive | LEDGF integ conf inactive
CCC(C)(C)c1ccc(OCCCC[n+]2cccc(C)c2C)c(C(C)(C)CC)c1	none
CCCCc1c(O)nc(SCC(=O)NCC2CCCO2)[nH]c1=O (configuration not stated)	none
COC1=C[C@H](C(=O)NCc2ccc(Br)cc2)[C@H](C)[C@@H](c2ccccc2)CC1=O	LEDGF integ inh 22 (no result: HTRA1 inh, TCR CD3 inh) | IN multimer up inactive | TRFRET interf inactive | LEDGF integ conf inactive
Cc1ccc(OCC(=O)Nc2ccc(F)cc2)cc1C	LEDGF integ inh 20 | IN multimer up inactive | TRFRET interf inactive | LEDGF integ conf inactive
NC(Cc1ccc(F)cc1)c1csc(Nc2ccc(S(N)(=O)=O)cc2)n1 (configuration not stated)	none (no result: HTRA1 inh)
CCC(C)(C)NC(=O)Cn1c(=O)oc2cc(S(=O)(=O)N3CC(C)CC(C)C3)ccc21 (configuration not stated)	none
O=C(Nc1ccc(C(=O)O)cc1)/C(=C\c1ccco1)NC(=O)c1ccccc1Cl	LEDGF integ inh 17 | IN multimer up inactive | TRFRET interf inactive | LEDGF integ conf inactive
CCCc1nc2ccc(Br)cn2c1Cc1ccccc1OC	none (no result: HTRA1 inh)
CCOC(=O)c1c(NC(=O)CSc2nnc(CNC(=O)c3ccco3)n2C)sc2c1CCC2	LEDGF integ inh 60 | IN multimer up inactive | TRFRET interf inactive | LEDGF integ conf inactive
C[C@@H]1N[C@H]2N(C1=O)c1ccccc1[C@@]21C[C@@H]2C(=O)N[C@](C)(O1)c1nc3ccccc3c(=O)n12	none (no result: HTRA1 inh, TCR CD3 inh)
O=C(CCCC(=O)Nc1cccc(Br)c1)N/N=C/c1cc([N+](=O)[O-])ccc1O	none
O=C(CN1C(=O)NC2(CCCCC2)C1=O)N1CCN(S(=O)(=O)c2cccc(F)c2)CC1	none
O=C(NCc1ccc(Cl)cc1)c1ccc(Br)o1	LEDGF integ inh 56 | IN multimer up inactive | TRFRET interf inactive | LEDGF integ conf inactive
CC1CN(C)C(C)C/C1=N/Oc1ccccc1[N+](=O)[O-] (configuration not stated)	LEDGF integ inh 26 | IN multimer up inactive | TRFRET interf inactive | LEDGF integ conf inactive
CCOC(=O)C1=C(C)N=C2c3ccccc3C(=O)C2C1c1ccc(C)cc1 (configuration not stated)	none
COC(=O)c1cc2c(c3c4ccccc4n(S(=O)(=O)c4cccc(C)c4)c13)C(=O)N(Cc1ccccc1OC)C2	none (no result: HTRA1 inh)
O=C(NCc1ccccc1Cl)O[C@H]1CC[C@@]23CCCN2C(=O)CCC[C@H]3C1	none (no result: HTRA1 inh, TCR CD3 inh)
Nc1nc(COC(=O)C2CC(=O)N(Cc3ccccc3Cl)C2)nc(Nc2ccccc2)n1 (configuration not stated)	LEDGF integ inh 18 | IN multimer up inactive | TRFRET interf inactive | LEDGF integ conf inactive
O=C1CC(c2ccccc2)Oc2cc(O)cc(O)c21 (configuration not stated)	none
COC(=O)CC1=NN(c2ccccc2)C(=O)/C1=C\c1ccc(OC)cc1	none
N#Cc1cccc(NC(=O)CSc2sc3c(O)cc(=O)[nH]c3c2C#N)c1	none
c1cc(CNc2ccc(N3CCOCC3)cc2)ccn1	LEDGF integ inh 15.8 | IN multimer up inactive | TRFRET interf inactive | LEDGF integ conf inactive
Cc1ccc(S(=O)(=O)c2cc(Nc3ccccc3)ccc2O)cc1	none
Cc1ccc(CSc2ccc3nnc(-c4cccnc4)n3n2)cc1	LEDGF integ inh 14.0 | IN multimer up inactive | TRFRET interf inactive | LEDGF integ conf inactive
CC(C)C[C@@H]1COc2cccc(NC3CC3)c2S(=O)(=O)N1	none (no result: HTRA1 inh)
COc1ccc(C(C)(NC(C)=O)c2nc(-c3cccc(C(F)(F)F)c3)cs2)cc1 (configuration not stated)	LEDGF integ inh 16 (no result: HTRA1 inh) | IN multimer up inactive | TRFRET interf inactive | LEDGF integ conf inactive
O=P(O)(O)COc1ccccc1P(=O)(c1ccccc1)c1ccccc1	LEDGF integ inh 19.0 | IN multimer up inactive | TRFRET interf inactive | LEDGF integ conf inactive
CC(C)(CNC(=O)CNC(=O)c1ccccc1F)N1CCOCC1	none
CCOc1ccc(N2CSC3=C(C#N)C(c4ccco4)CC(=O)N3C2)cc1 (configuration not stated)	TDP2 inh 34, LEDGF integ inh 47 | IN multimer up 15 | TRFRET interf inactive | LEDGF integ conf 41
CCC[C@H]1[C@@H](OC(=O)N2CCCC2)CC[C@@]23CCCN2C(=O)CCC[C@@H]13	none (no result: HTRA1 inh, TCR CD3 inh)
Oc1cc(NCCc2cccnc2)cc2cccnc12	LEDGF integ inh 18 | IN multimer up inactive | TRFRET interf inactive | LEDGF integ conf 21
CN(C)C(=S)Nc1nc2ccccc2s1	LEDGF integ inh 17.4 | IN multimer up inactive | TRFRET interf inactive | LEDGF integ conf inactive
COc1cc(/C=C(\C#N)c2nc3ccccc3[nH]2)cc(OC)c1O	LEDGF integ inh 16 | IN multimer up inactive | TRFRET interf inactive | LEDGF integ conf inactive
CC1C(=O)N(Cc2cn(Cc3ccco3)nn2)CCS(=O)(=O)N1Cc1ccc(-c2cccnc2)cc1 (configuration not stated)	LEDGF integ inh 17 (no result: HTRA1 inh) | IN multimer up inactive | TRFRET interf inactive | LEDGF integ conf inactive
O=C(Nc1nc(-c2ccccc2)c(-c2ccccc2)o1)c1ccc(F)cc1	LEDGF integ inh 26 | IN multimer up inactive | TRFRET interf inactive | LEDGF integ conf 18
O=C(NC1CCCCC1)O[C@H]1CC[C@@]23CCCN2C(=O)CCC[C@H]3C1	none (no result: HTRA1 inh, TCR CD3 inh)
O=C(Nc1ccc(F)cc1)NC1CCN(Cc2nnnn2Cc2ccco2)CC1	LEDGF integ inh 14 | IN multimer up inactive | TRFRET interf inactive | LEDGF integ conf inactive
O=C(CCNC(=O)c1ccc(Cl)cc1)Nc1ncccc1O	none
COc1ccc(N2CCN(C(=O)C3CCN(S(=O)(=O)c4ccc5c(c4)CC(C)N5C(=O)C4CC4)CC3)CC2)cc1 (configuration not stated)	none (no result: HTRA1 inh)
CC(=O)NC(c1cc(F)c2cccnc2c1O)C1CC1 (configuration not stated)	none
N#Cc1ccsc1NC(=O)CN1CCN(S(=O)(=O)c2ccccc2C(F)(F)F)CC1	LEDGF integ inh 79.4 | IN multimer up inactive | TRFRET interf inactive | LEDGF integ conf inactive
